Laboratory results reported in ChEMBL document CHEMBL1152351, “Synthesis of a series of novel dihydroartemisinin derivatives containing a substituted chalcone with greater cytotoxic effects in leukemia cells” (Bioorg Med Chem Lett, 2009).
Active and inactive are the calls of the source. No cut-off for these calls is given here.

How the values were obtained:
HL-60 [1] = assay: Inhibition of human HL60 cell proliferation after 72 hrs by trypan blue exclusion assay; type: functional
How it was run: (§1)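 HL-60 cells treated 72 h, then counted with trypan blue exclusion. IG50 is the concentration giving 50% inhibition of proliferation. IC50 is the concentration giving 50% loss of viability.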

HL-60 [2] = assay: Cytotoxicity against human HL60 cells after 72 hrs by trypan blue exclusion assay; type: functional, cell-based; conditions: HL-60, 72 h; how it was run: as §1
HL-60 [3] = assay: Growth inhibition of human HL60 cells at 1 uM after 72 hrs by trypan blue exclusion assay; type: functional, cell-based
HL-60 [4] = assay: Induction of apoptosis in human HL60 cells assessed as occurrence of nuclear shrinkage, blebbing and apoptotic bodies at 0.2 uM after 24 hrs by acridine orange and ethidium bromide staining; type: functional
How it was run: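 HL-60 cells exposed 12 h and 24 h, stained with acridine orange and ethidium bromide, and viewed by fluorescence microscopy. Cells showing nuclear shrinkage, blebbing or apoptotic bodies were scored apoptotic. Percentage taken from 300 cells counted. Mean ± SD of three independent experiments.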

HL-60 [5] = assay: Cell cycle arrest in human HL60 cells assessed as accumulation at subG1 phase at 0.8 uM after 24 hrs using propidium iodide staining by flow cytometry; type: functional
How it was run: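 HL-60 cells exposed 24 h; propidium iodide staining, then flow cytometry. The subG1 population is scored as apoptotic cells. Mean ± SD from three independent experiments.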

HL-60 [6] = assay: Induction of apoptosis in human HL60 cells assessed as DNA fragmentation at 0.8 uM after 24 hrs using ethidium bromide staining by DNA gel electrophoresis; type: functional, cell-based
How it was run: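 HL-60 cells exposed 24 h. DNA resolved by gel electrophoresis and the fragmented DNA visualized by ethidium bromide staining.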

P388 [7] = assay: Growth inhibition of mouse P388 cells after 72 hrs by trypan blue exclusion assay; type: functional
P388 [8] = assay: Growth inhibition of adriamycin-resistant mouse P388 cells after 72 hrs by trypan blue exclusion assay; type: functional
HL-60 [9] = assay: Induction of apoptosis in human HL60 cells assessed as occurrence of nuclear shrinkage, blebbing and apoptotic bodies at 2 uM after 24 hrs by acridine orange and ethidium bromide staining; type: functional, cell-based
How it was run: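 HL-60 cells treated 12 h and 24 h; stained with acridine orange and ethidium bromide, fluorescence microscopy; cells with nuclear shrinkage, blebbing or apoptotic bodies counted as apoptotic among 300 cells observed; percentage calculated. Three independent experiments, mean ± SD.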

HL-60 [10] = assay: Cell cycle arrest in human HL60 cells assessed as accumulation at subG1 phase at 4 uM after 24 hrs using propidium iodide staining by flow cytometry; type: functional, cell-based
How it was run: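 HL-60 cells exposed 24 h; propidium iodide staining, flow cytometry; apoptotic cells scored as sub-G1 fraction. Three independent experiments, mean ± SD.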

HL-60 [11] = assay: Induction of apoptosis in human HL60 cells assessed as DNA fragmentation at 4 uM after 24 hrs using ethidium bromide staining by DNA gel electrophoresis; type: functional, cell-based
How it was run: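 HL-60 cells treated 24 h; DNA fragmentation resolved by DNA gel electrophoresis and visualized after ethidium bromide staining.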

Row | SMILES | IG50 (HL-60 [1]) | IC50 (HL-60 [2]) | growth inhibition (GI) (HL-60 [3]) | further results
1 | C[C@H]1[C@@H](OCCOc2ccc(C(=O)/C=C/c3ccccc3Cl)cc2)O[C@@H]2O[C@]3(C)CC[C@H]4[C@H](C)CC[C@@H]1[C@@]24OO3 | 0.119 µM | 136 nM | inactive | 
2 | C[C@H]1[C@@H](OCCOc2ccc(C(=O)/C=C/c3ccc4c(c3)OCO4)cc2)O[C@@H]2O[C@]3(C)CC[C@H]4[C@H](C)CC[C@@H]1[C@@]24OO3 | 0.059 µM | 89 nM | inactive | Activity (HL-60 [4]): 50%; Activity (HL-60 [5]): 80%; Activity (HL-60 [6]): Active; IG50 (P388 [7]): 0.096 µM; IG50 (P388 [8]): 0.178 µM
3 | C[C@H]1[C@@H](OCCOc2ccc(C(=O)/C=C/c3ccccc3)cc2)O[C@@H]2O[C@]3(C)CC[C@H]4[C@H](C)CC[C@@H]1[C@@]24OO3 | 0.208 µM | 193 nM | inactive | 
4 | CCOc1ccc(/C=C/C(=O)c2ccc(OCC(=O)O[C@@H]3O[C@@H]4O[C@]5(C)CC[C@H]6[C@H](C)CC[C@@H]([C@H]3C)[C@@]46OO5)cc2)cc1 | 0.286 µM | 734 nM | inactive | 
5 | C[C@H]1[C@H](OC(=O)COc2ccc(C(=O)/C=C/c3ccc(Cl)cc3)cc2)O[C@@H]2O[C@]3(C)CC[C@H]4[C@H](C)CC[C@@H]1[C@@]24OO3 | 0.276 µM | 537 nM | inactive | 
6 | C[C@H]1[C@@H](OCCOc2ccc(C(=O)/C=C/c3ccc(Br)cc3)cc2)O[C@@H]2O[C@]3(C)CC[C@H]4[C@H](C)CC[C@@H]1[C@@]24OO3 | 0.04 µM | 80 nM | inactive | Activity (HL-60 [4]): 50%; Activity (HL-60 [5]): 80%; Activity (HL-60 [6]): Active; Activity (P388 [7]): 0.098 µM; Activity (P388 [8]): 0.155 µM
7 | COc1ccc(/C=C/C(=O)c2ccc(OCC(=O)O[C@@H]3O[C@@H]4O[C@]5(C)CC[C@H]6[C@H](C)CC[C@@H]([C@H]3C)[C@@]46OO5)cc2)cc1 | 0.174 µM | 394 nM | inactive | 
8 | CCOc1ccc(/C=C/C(=O)c2ccc(OCCO[C@H]3O[C@@H]4O[C@]5(C)CC[C@H]6[C@H](C)CC[C@@H]([C@H]3C)[C@@]46OO5)cc2)cc1 | 0.121 µM | 110 nM | inactive | 
9 | COc1cccc(/C=C/C(=O)c2ccc(OCCO[C@H]3O[C@@H]4C[C@]5(C)CC[C@H]6[C@H](C)CC[C@@H]([C@H]3C)[C@@]46OO5)cc2)c1OC | 0.079 µM | 194 nM | inactive | 
10 | O=C(/C=C/c1ccccc1)c1ccccc1 |  |  | inactive | 
11 | COc1cc(/C=C/C(=O)c2ccc(OCCO[C@H]3O[C@@H]4O[C@]5(C)CC[C@H]6[C@H](C)CC[C@@H]([C@H]3C)[C@@]46OO5)cc2)cc(OC)c1OC | 0.07 µM | 219 nM | inactive | 
12 | COc1ccc(/C=C/C(=O)c2ccc(OCCO[C@H]3O[C@@H]4O[C@]5(C)CC[C@H]6[C@H](C)CC[C@@H]([C@H]3C)[C@@]46OO5)cc2)cc1OC | 0.09 µM | 300 nM | inactive | 
13 | C[C@H]1[C@@H](O)O[C@@H]2O[C@@]3(C)CC[C@H]4[C@H](C)CC[C@@H]1[C@@]24OO3 [ARTENIMOL] | 0.73 µM | 2900 nM |  | Activity (HL-60 [9]): Active; Activity (HL-60 [10]): Active; Activity (HL-60 [11]): Active; Activity (P388 [7]): 2.3 µM; Activity (P388 [8]): 1.51 µM
14 | COc1ccc(/C=C/C(=O)c2ccc(OCCO[C@H]3O[C@@H]4O[C@]5(C)CC[C@H]6[C@H](C)CC[C@@H]([C@H]3C)[C@@]46OO5)cc2)cc1 | 0.214 µM | 147 nM | inactive | 
15 | COc1cccc2c1C(=O)c1c(O)c3c(c(O)c1C2=O)C[C@@](O)(C(=O)CO)C[C@@H]3O[C@H]1C[C@H](N)[C@H](O)[C@H](C)O1 [DOXORUBICIN] |  |  |  | IG50 (P388 [7]): 0.019 µM; IG50 (P388 [8]): 3.73 µM
16 | C[C@H]1[C@H](OC(=O)COc2ccc(C(=O)/C=C/c3ccc(Br)cc3)cc2)O[C@@H]2O[C@]3(C)CC[C@H]4[C@H](C)CC[C@@H]1[C@@]24OO3 | 0.314 µM | 636 nM | inactive | 
17 | COc1ccccc1/C=C/C(=O)c1ccc(OCCO[C@H]2O[C@@H]3O[C@]4(C)CC[C@H]5[C@H](C)CC[C@@H]([C@H]2C)[C@@]35OO4)cc1 | 0.165 µM | 134 nM | inactive | 
18 | C[C@H]1[C@@H](OCCOc2ccc(C(=O)/C=C/c3ccc(Cl)cc3)cc2)O[C@@H]2O[C@]3(C)CC[C@H]4[C@H](C)CC[C@@H]1[C@@]24OO3 | 0.106 µM | 130 nM | inactive | 
